Source: ChEMBL document CHEMBL1122071, “Avermectin acyl derivatives with anthelmintic activity” (1982)

Columns and labels:
Format in all cases: functional
[1] = test system: Trichostrongylus axei; assay: Anthelmintic efficacy against Trichostrongylus axei (T.a) in sheep at dose of 0.1 mg/kg administered subcutaneously; 60-89; conditions: route subcutaneous
Procedure, shortened: (§1)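 Experimentally infected lambs carrying mixed nematode species each received 0.1 mg/kg by subcutaneous injection, one sheep per treatment. An untreated infected group of 6 lambs served as comparison, with worm burdens given as the geometric mean number of worms per lamb. Efficacy was scored for each parasite species.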

[2] = test system: Oesophagostomum columbianum; assay: Anthelmintic efficacy against Oseophagostomum columbianum (Oe. c) in sheep at dose of 0.1 mg/kg administered subcutaneously; conditions: route subcutaneous; procedure, shortened: as §1
[3] = test system: Cooperia curticei; assay: Anthelmintic efficacy against adult Cooperia curticei. in sheep at dose of 0.1 mg/kg administered subcutaneously; conditions: route subcutaneous
[4] = test system: Haemonchus contortus; assay: Anthelmintic efficacy against adult Haemonchus contortus (H.c) in sheep at dose of 0.1 mg/kg administered subcutaneously; conditions: route subcutaneous; procedure, shortened: as §1
[5] = test system: Trichostrongylus colubriformis; assay: Anthelmintic efficacy against Trichostrongylus colubriformis (T.c) in sheep at dose of 0.1 mg/kg administered subcutaneously; conditions: route subcutaneous; procedure, shortened: as §1
[6] = test system: Cooperia curticei; assay: Anthelmintic efficacy against immature (EL4) Cooperia curticei. in sheep at dose of 0.1 mg/kg administered subcutaneously; conditions: route subcutaneous
[7] = test system: Trichostrongylus colubriformis; assay: Minimal dose necessary to eliminate > 83% of Trichostrongylus colubriformis infection in gerbils

CC[C@H](C)[C@H]1O[C@]2(C=C[C@@H]1C)C[C@@H]1C[C@@H](C/C=C(\C)[C@@H](O[C@H]3C[C@@H](OC)[C@@H](O[C@H]4C[C@@H](OC)[C@@H](OC(=O)CCC(=O)O)[C@H](C)O4)[C@H](C)O3)[C@@H](C)/C=C/C=C3\CO[C@@H]4[C@H](O)C(C)=C[C@@H](C(=O)O1)[C@]34O)O2
Efficacy [1]: 60%
Efficacy [2]: >90%
Efficacy [3]: >90%
Efficacy [4]: >90%
Efficacy [5]: >90%
Efficacy [6]: >90%
Dose [7]: 0.03 mg/kg
